In ChEMBL document CHEMBL3259773, “Indirubin core structure of glycogen synthase kinase-3 inhibitors as novel chemotype for intervention with 5-lipoxygenase” (J Med Chem, 2014):
Active and inactive are the calls of the source. The rule behind the calls is not given here.

Key:
[1] = target: T1, Polyunsaturated fatty acid 5-lipoxygenase (Homo sapiens) (UniProt P09917); assay: Inhibition of 5-LO in human neutrophils assessed as product formation at 3 uM by cell-intact assay relative to control in presence of 2.5 uM A23187 ionophore; values are per cent of control
T1 sequence (whole entry): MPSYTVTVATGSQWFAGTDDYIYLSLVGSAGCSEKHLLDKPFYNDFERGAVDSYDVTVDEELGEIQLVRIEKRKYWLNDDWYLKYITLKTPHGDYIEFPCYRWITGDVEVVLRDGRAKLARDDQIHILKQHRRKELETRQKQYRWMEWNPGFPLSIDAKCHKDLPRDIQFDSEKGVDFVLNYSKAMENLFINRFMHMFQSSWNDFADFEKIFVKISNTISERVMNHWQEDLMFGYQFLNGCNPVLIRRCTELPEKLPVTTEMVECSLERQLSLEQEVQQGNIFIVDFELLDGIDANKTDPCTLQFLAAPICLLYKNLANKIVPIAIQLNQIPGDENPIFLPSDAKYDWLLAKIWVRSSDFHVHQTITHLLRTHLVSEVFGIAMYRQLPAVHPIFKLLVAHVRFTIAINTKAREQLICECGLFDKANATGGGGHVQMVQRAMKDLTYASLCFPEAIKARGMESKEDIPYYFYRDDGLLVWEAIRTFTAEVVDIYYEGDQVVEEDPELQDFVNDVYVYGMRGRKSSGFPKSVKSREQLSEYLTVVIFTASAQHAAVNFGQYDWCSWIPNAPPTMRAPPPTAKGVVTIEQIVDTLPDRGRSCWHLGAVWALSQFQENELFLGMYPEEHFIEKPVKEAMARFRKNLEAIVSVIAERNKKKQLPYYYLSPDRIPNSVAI

[2] = target: T2, Prostaglandin E synthase (Homo sapiens) (UniProt O14684); assay: Inhibition of human mPGES1 from human A549 cells assessed as PGE2 at 10 uM after 15 mins by HPLC; type: cell-based
T2 sequence (whole entry): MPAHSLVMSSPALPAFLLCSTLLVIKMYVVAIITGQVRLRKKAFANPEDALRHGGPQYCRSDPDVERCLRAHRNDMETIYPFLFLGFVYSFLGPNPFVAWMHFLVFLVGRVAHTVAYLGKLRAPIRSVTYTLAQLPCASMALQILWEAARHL
Method in brief: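 Enzyme (ovine COX-1) or A549 microsomal preparation (human mPGES-1) given compound or reference inhibitor 10 min before reaction start. Activity expressed as % of 0.1% DMSO vehicle control, read-outs 12-HHT (COX-1) and PGE2 (mPGES-1). Means ± SE, n = 3.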

[3] = target: T3, Polyunsaturated fatty acid lipoxygenase ALOX15 (Homo sapiens) (UniProt P16050); assay: Inhibition of 15-LO in human monocytes assessed as 12/15-HETE formation at 0.1 to 10 uM for 10 mins by UPLC-MS/MS analysis; type: cell-based
T3 sequence (whole entry): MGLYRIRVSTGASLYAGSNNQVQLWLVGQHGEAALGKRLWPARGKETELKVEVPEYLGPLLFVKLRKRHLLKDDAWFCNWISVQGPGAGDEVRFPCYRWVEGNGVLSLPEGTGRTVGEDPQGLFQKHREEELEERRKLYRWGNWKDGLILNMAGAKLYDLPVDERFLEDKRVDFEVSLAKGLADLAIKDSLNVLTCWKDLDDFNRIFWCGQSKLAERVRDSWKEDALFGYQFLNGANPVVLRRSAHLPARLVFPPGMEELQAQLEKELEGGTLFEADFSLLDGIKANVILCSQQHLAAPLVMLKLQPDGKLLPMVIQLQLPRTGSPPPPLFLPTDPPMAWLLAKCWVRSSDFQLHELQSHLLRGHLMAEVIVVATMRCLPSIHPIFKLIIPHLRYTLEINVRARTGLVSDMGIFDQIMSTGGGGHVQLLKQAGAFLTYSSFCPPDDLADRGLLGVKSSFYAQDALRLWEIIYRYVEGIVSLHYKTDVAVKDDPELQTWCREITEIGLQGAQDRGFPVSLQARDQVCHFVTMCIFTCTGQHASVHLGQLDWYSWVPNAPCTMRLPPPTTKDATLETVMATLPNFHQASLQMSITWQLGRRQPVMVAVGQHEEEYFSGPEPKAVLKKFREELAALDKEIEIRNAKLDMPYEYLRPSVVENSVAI
Method in brief: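 Human monocytes (2 × 10^6 cells/mL) were preincubated with vehicle (0.1% v/v DMSO) or compound for 10 min at 37 °C. They were then stimulated for 10 min at 37 °C with 2.5 μM A23187 plus 10 μM AA. 12-HETE and 15-HETE were measured by UPLC–MS/MS as peak areas normalized to the internal standard PGB1, expressed as percent of control; n = 3.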

SMILES: O=C1Nc2cc(Br)ccc2/C1=C1/Nc2ccccc2/C1=N\O [6BIO]
- residual activity [1]: 38%
- inhibition [2]: Active
- inhibition [3]: inactive
